Results published in ChEMBL document CHEMBL4041521, “3-Aroylindoles display antitumor activity in vitro and in vivo: Effects of N1-substituents on biological activity” (Eur J Med Chem, 2017).
Calls of active or inactive are those of the source. No cut-off for these calls is given here.

Legend:
[1] = Inhibition of HDAC activity in human HeLa cell nuclear extract using fluorometric substrate measured after 30 mins by fluorescence assay; format: cell-based
[2] = tested on: A549; experiment: Antiproliferative activity against human A549 cells measured after 48 hrs by sulforhodamine-B assay; format: functional, cell-based; conditions: A549, 48 h
[3] = tested on: HCT-116; experiment: Antiproliferative activity against human HCT116 cells measured after 48 hrs by sulforhodamine-B assay; format: functional, cell-based; conditions: HCT-116, 48 h
[4] = tested on: PC-3; experiment: Antiproliferative activity against human PC3 cells measured after 48 hrs by sulforhodamine-B assay; format: functional, cell-based; conditions: PC-3, 48 h
[5] = species: Sus scrofa; experiment: Inhibition of purified porcine tubulin polymerization measured every 1 min for 30 mins
[6] = species: Sus scrofa; experiment: Inhibition of purified porcine tubulin polymerization at 10 uM measured every 1 min for 30 mins
[7] = target: Histone deacetylase 1 (Homo sapiens, UniProt Q13547); experiment: Inhibition of recombinant human HDAC1 using fluorogenic substrate by fluorescence assay
Chain of Histone deacetylase 1 (Q13547 whole entry): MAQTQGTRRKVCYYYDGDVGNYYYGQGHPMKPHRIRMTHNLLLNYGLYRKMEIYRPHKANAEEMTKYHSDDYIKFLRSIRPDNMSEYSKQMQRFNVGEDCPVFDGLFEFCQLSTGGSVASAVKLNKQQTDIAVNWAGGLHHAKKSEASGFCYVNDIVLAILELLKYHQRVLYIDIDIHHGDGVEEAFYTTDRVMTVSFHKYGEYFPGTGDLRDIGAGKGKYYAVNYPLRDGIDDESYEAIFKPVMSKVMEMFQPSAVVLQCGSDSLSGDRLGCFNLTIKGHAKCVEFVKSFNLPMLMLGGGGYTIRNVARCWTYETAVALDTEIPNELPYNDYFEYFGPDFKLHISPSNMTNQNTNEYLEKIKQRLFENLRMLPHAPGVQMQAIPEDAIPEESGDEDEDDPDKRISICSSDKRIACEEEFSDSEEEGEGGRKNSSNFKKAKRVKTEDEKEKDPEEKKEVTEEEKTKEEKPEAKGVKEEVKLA

[8] = target: Histone deacetylase 2 (Homo sapiens, UniProt Q92769); experiment: Inhibition of recombinant human HDAC2 using fluorogenic substrate by fluorescence assay
Chain of Histone deacetylase 2 (Q92769 whole entry): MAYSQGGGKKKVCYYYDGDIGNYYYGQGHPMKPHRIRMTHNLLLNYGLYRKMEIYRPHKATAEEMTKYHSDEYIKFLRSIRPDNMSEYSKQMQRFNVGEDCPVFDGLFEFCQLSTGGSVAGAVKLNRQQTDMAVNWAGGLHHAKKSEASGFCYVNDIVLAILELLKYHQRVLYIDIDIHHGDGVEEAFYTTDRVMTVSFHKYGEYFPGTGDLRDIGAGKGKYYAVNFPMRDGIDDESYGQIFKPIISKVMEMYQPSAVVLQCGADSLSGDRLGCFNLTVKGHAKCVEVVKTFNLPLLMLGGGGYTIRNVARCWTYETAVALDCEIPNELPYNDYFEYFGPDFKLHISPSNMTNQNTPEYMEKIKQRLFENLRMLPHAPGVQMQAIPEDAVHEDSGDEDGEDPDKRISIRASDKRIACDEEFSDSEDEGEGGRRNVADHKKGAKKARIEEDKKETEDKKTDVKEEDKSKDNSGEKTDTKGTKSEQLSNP

[9] = target: T1, Protein deacetylase HDAC6 (Homo sapiens, UniProt Q9UBN7); experiment: Inhibition of recombinant human HDAC6 using fluorogenic substrate by fluorescence assay
T1 sequence (Q9UBN7 whole entry): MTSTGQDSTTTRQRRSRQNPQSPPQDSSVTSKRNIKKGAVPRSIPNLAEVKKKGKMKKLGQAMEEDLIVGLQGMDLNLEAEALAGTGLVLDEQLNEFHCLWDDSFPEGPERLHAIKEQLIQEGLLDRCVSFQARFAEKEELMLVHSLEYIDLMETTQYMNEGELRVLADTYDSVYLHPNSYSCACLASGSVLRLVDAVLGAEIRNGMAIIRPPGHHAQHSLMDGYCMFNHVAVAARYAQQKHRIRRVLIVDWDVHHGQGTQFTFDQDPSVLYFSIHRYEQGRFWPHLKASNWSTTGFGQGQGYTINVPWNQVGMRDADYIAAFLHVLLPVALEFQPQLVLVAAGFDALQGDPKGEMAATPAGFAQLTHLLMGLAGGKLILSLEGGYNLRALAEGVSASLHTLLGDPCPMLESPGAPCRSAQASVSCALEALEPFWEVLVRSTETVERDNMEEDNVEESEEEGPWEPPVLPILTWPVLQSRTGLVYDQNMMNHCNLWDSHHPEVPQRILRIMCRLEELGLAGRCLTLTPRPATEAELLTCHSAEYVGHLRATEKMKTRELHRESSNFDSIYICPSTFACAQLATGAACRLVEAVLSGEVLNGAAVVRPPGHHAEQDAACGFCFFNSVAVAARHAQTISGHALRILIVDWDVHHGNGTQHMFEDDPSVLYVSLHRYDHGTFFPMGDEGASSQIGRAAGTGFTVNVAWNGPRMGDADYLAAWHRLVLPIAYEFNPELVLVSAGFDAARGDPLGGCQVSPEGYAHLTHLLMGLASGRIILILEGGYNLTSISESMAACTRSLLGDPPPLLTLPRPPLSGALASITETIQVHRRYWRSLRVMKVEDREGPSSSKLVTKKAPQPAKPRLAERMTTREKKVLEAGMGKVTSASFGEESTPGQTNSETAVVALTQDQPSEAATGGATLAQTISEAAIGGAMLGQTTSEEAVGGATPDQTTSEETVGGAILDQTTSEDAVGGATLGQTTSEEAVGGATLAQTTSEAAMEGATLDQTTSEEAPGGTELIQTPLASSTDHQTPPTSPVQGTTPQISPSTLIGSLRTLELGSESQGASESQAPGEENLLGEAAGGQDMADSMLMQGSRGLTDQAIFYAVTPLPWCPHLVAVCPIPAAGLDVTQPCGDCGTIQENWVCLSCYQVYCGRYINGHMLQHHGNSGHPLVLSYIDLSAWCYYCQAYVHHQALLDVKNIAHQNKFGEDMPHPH

[10] = species: Homo sapiens; experiment: Inhibition of HDAC in human PC3 cells assessed as increase in alpha-tubulin acetylation by Western blot analysis; format: cell-based
How it was run: (§1)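 PC3 prostate cancer cells treated, then lysed in 20 mM Tris-HCl pH 7.5 with 150 mM NaCl, EDTA/EGTA, phosphatase and protease inhibitors, 0.1% Triton X-100. Lysates spun 13,000 rpm for 30 min, then immunoblotted for acetylated α-tubulin and acetylated histone H3.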

[11] = species: Homo sapiens; experiment: Inhibition of HDAC in human PC3 cells assessed as increase in histone-H3 acetylation by Western blot analysis; format: cell-based; how it was run: as §1
[12] = species: Homo sapiens; experiment: Inhibition of tubulin polymerization in human PC3 cells assessed as […] in MPM2 expression at 0.01 to 10 uM by Western blot analysis; format: cell-based
[13] = species: Homo sapiens; experiment: Inhibition of HDAC in human PC3 cells assessed as increase in histone-H3 acetylation at 0.01 to 10 uM by Western blot analysis; format: cell-based; how it was run: as §1
[14] = species: Sus scrofa; experiment: Inhibition of purified porcine tubulin polymerization at 1 to 10 uM measured every 1 min for 30 mins
[15] = tested on: Mus musculus; experiment: Toxicity in human RPMI8226 cells xenografted in athymic mouse assessed as mortality at 1 mg/kg, ip administered once in a week; format: organism-based; conditions: in vivo
How it was run: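 RPMI-8226 xenograft nude mice given bortezomib 1 mg/kg i.p. once a week as reference treatment; animal deaths recorded.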

[16] = species: Homo sapiens; experiment: Selectivity ratio of IC50 for recombinant human HDAC8 to IC50 for recombinant human HDAC6

Structure (SMILES) | IC50 [1] [nM] | IC50 [2] [nM] | IC50 [3] [nM] | IC50 [4] [nM] | inhibition [5] | inhibition [6] | IC50 [7] [nM] | IC50 [8] [nM] | IC50 [9] [nM] | alpha-tubulin acetylation increase [10] | inhibition [11] | inhibition [12] | inhibition [13] | inhibition [14] | Activity [15] | Ratio IC50 [16]
COc1ccc2c(C(=O)c3cc(OC)c(OC)c(OC)c3)cn(Cc3ccc(C(=O)Nc4ccccc4N)cc3)c2c1 | > 10000 | 208 | 231 | 157 | Dose-dependent effect | – | – | – | – | – | – | – | – | – | – | –
COc1cc(C(=O)c2cn(Cc3ccc(/C=C/C(=O)NO)cc3)c3ccccc23)cc(OC)c1OC | 178 | 1900 | 5500 | 2600 | – | inactive | 141 | 386 | 138 | Dose-dependent effect | Dose-dependent effect | inactive | – | – | – | –
COc1cc(C(=O)c2cn(S(=O)(=O)c3cccc(/C=C/C(=O)NO)c3)c3ccccc23)cc(OC)c1OC | 172 | 4590 | 6680 | 5770 | – | inactive | 139 | 2320 | 792 | – | – | inactive | inactive | – | – | –
COc1ccc2c(C(=O)c3cc(OC)c(OC)c(OC)c3)cn(S(=O)(=O)c3ccc(/C=C/C(=O)NO)cc3)c2c1 | > 10000 | 120 | 70.3 | 66.7 | – | – | > 10000 | > 10000 | > 10000 | – | – | – | – | Active | – | –
COc1ccc(C(=O)c2cn(Cc3ccc(C(=O)NO)cc3)c3cc(OC)ccc23)cc1 | 145 | 940 | 1900 | 1840 | – | inactive | 158 | 209 | 108 | Dose-dependent effect | Dose-dependent effect | inactive | – | – | – | –
COc1ccc2c(C(=O)c3cc(OC)c(OC)c(OC)c3)cn(Cc3ccc(/C=C/C(=O)NO)cc3)c2c1 | 147 | 678 | 1670 | 666 | Dose-dependent effect | – | 130 | 288 | 70.5 | Dose-dependent effect | Dose-dependent effect | – | – | – | – | –
CC(C)C[C@H](NC(=O)[C@H](Cc1ccccc1)NC(=O)c1cnccn1)B(O)O [BORTEZOMIB] | – | – | – | – | – | – | – | – | – | – | – | – | – | – | Toxic | –
CN1CCc2c(c3ccccc3n2Cc2ccc(C(=O)NO)cc2)C1 | – | – | – | – | – | – | – | – | – | – | – | – | – | – | – | 14
